Bioassay records as filed in PubChem BioAssay.
C8 TRAIL sens = sensitizes caspase-8 expressing cells to TRAIL; NB7+C8 cells + TRAIL, ATPlite viability luminescence; inhibition (viability loss, TRAIL sensitization), % at 10 µM; hit rate 1% among 360,000; AID 624354;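 active means compounds causing at least 50% loss of cell viability in the single-dose screen, relative to plate controls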
HSP90 refold inh = blocks HSP90-mediated luciferase refolding in reticulocyte lysate. Rabbit reticulocyte lysate, luciferase refolding luminescence, 3 h. AID 1789. inhibition, % at 5.6 µM. hit rate 0.91% among 290,000;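 active means inhibition above the screen-wide mean plus 3 SD, computed separately per campaign, cut at about 16% in these data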;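 further: 0% = DMSO wells and 100% = 60 µM geldanamycin wells; inhibitors lower the luminescence because luciferase stays unfolded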
FLuc stim CS = firefly luciferase counter-screen for stimulation assays. P08659. ATPlite luciferase biochemical, luminescence, 10 min; 0 = ATP-free wells, 1 = DMSO control. activation factor at 10 µM. 200,000 tested, under 10 active;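 active means luciferase activation factor, scaled between plate controls, of at least 2 with compound at 10 µM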
Target sequence (P08659 whole entry, looked up): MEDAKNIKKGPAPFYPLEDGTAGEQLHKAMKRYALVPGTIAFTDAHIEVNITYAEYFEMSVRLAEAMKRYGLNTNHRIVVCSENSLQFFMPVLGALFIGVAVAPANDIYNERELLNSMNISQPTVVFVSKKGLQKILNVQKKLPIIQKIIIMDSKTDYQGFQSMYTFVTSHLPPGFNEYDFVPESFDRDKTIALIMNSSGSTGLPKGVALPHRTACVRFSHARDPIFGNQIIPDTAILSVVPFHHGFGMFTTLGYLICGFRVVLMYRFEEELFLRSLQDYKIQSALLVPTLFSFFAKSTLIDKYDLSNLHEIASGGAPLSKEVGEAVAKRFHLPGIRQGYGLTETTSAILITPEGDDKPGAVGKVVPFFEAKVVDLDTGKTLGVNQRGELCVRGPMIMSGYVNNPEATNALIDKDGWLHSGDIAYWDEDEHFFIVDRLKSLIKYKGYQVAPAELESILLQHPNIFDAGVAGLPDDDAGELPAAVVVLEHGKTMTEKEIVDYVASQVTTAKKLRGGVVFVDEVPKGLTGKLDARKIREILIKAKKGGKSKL
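Assay system: Luciferase/luciferin detection reagent, cell-free biochemical luciferase assay / Read-out: luciferase activation / Benchmarks: No-ATP low control, compound-free enzyme-plus-ATP high control / Medium: PBS buffer for ATP / Detection: luminescence measurement of luciferase light output / Schedule: 10 min at ambient temperature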
PPC-1+TRAIL kill = compounds killing PPC-1 cancer cells with TRAIL present (potentiator screen, no TRAIL-free arm); cell killing (% activity), % at 4 µM or 5 µM; hit rate 0.41% among 220,000; PPC-1 cells + TRAIL, ATPLite viability luminescence;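 active means cell killing above 50% in the first pass at 4 µM, then a duplicate retest at 5 µM averaging 50% or more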;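 further: plate controls were cells with TRAIL plus DMSO for no effect and medium-only wells lacking cells for full effect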
FLuc inh counter = inhibits firefly luciferase, flagging false hits in luciferase inhibition screens; inhibition, % at 10 µM; P08659; AID 1006; hit rate 1.5% among 200,000; ATPLite firefly luciferase biochemical luminescence, 10 min;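 active means inhibition above about 50% when tested at 10 µM, limit read from the data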
* = called active by the depositor; . = no result given. Rows were chosen to be rich in hits. Some 2% of all compounds tested hit in one or more screens of this group.

SMILES | C8 TRAIL sens | HSP90 refold inh | FLuc stim CS | PPC-1+TRAIL kill | FLuc inh counter
Cc1ccc(/C=N/Nc2nc(C(C)(C)C)cs2)o1 | 5 | 3 | 1 | 4 | 0
Brc1ccc(-c2cn3ccccc3n2)cc1 | 47* | 14 | . | 30 | .
Cc1ccc(C(=O)N/N=C\c2ccccc2[N+](=O)[O-])cn1 | 52* | 3 | 0.2 | . | 78*
COc1ccc(OC)c(/C=C/C(=O)c2ccc3c(c2)OCCO3)c1 | 65* | 0 | . | . | .
O=C(N/N=C/c1ccc([N+](=O)[O-])o1)c1cc(-c2ccc(-c3ccccc3)cc2)nc2ccccc12 | 87* | 12 | 0.1 | 80* | 93*
Nc1[nH]c(C(=O)c2ccccc2)c(-c2ccc(C(F)(F)F)cc2)c1C(=O)NCc1ccc(Cl)cc1Cl | -16 | . | . | . | .
COc1ccc(S(=O)(=O)NC(=O)C2(C)CCN2C(=O)c2cccc(F)c2)cc1 (stereo not drawn) | 8 | . | . | . | .
NC(=O)c1c(NC(=O)c2cccc(N3C(=O)CCC3=O)c2)sc2c1CCCCC2 | 83* | -3 | . | . | .
Cc1cc(=O)[nH]c(SC(C)C(=O)Nc2cccc3ccccc23)n1 (stereo not drawn) | 13 | 1 | . | . | .
CCOC(=O)Cc1csc(NC(=O)c2cc3c(s2)CCCC3)n1 | 54* | 9 | 0.4 | 48 | 61*
Cc1cc(-c2ccc(N3CCOCC3)cc2)nc2ccccc12 | 65* | 0 | 0.3 | 30 | 71*
CC1(C(=O)NS(=O)(=O)c2ccccc2C(F)(F)F)CCN1C(=O)c1cccc(F)c1 (stereo not drawn) | -1 | . | . | . | .
Cc1cccc(C)c1N=Cc1c(O)n(-c2nccs2)c(=O)c2ccccc12 | -6 | 5 | 1 | 0 | -4
O=C(Cn1nnc(-c2cccs2)n1)Nc1ccccc1C(F)(F)F | -6 | 3 | 1 | 6 | -2
Cc1oc(-c2ccc(C(F)(F)F)cc2)nc1CN(Cc1ccccn1)C[C@@H]1CCC(=O)N1 | -7 | 0 | 1 | 8 | 1
COc1cc2sc3ccc(-c4ccc(CN5CCOCC5)cc4)cc3c(=O)c2cc1OC | 53* | . | . | . | .
COc1ccc(C(=O)N2CCN(Cc3nc(CC4CC4)no3)CC2)cc1 | -11 | 1 | 1.1 | -20 | -7
COCCn1c(C)cc(C(=O)COC(=O)c2ccc(Br)o2)c1C | 1 | 4 | 0.2 | 6 | 80*
Clc1ccc(-c2cn3cc(Br)ccc3n2)cc1Cl | 36 | -1 | 0.5 | 32 | 53*
COc1cccc(N(C(=O)CCl)C(C(=O)NCCc2ccccc2)c2cccs2)c1 (stereo not drawn) | 96* | 6 | 1.1 | 35 | -7
O=C(Nc1c(Cl)cc2c(c1Cl)Cc1cc([N+](=O)[O-])ccc1-2)C(Cl)Cl | 86* | . | . | . | .
O=C(N/N=C/c1ccc(OCC(=O)N2CCOCC2)cc1)c1ccccc1Cl | -10 | 4 | 1 | 28 | 2
Cc1ccc(-c2cc(C(=O)N/N=C/c3ccc([N+](=O)[O-])o3)c3ccccc3n2)o1 | 68* | 6 | . | . | .
O=C(NCCCN1CCCC1=O)c1cccc(NS(=O)(=O)c2ccccc2)c1 | 1 | . | . | . | .
O=C(/C=C/c1ccccc1[N+](=O)[O-])Nc1ccccc1 | 20 | 2 | 0.5 | 18 | 50*
SMILES | C8 TRAIL sens | HSP90 refold inh | FLuc stim CS | PPC-1+TRAIL kill | FLuc inh counter
COc1ccc(C(=O)Nc2ccc(C(=O)N3CCCCC3C)cc2)c(OC)c1OC (stereo not drawn) | -4 | -1 | . | . | .
CN(NC(=O)c1ccc(Cl)cc1)c1nc(-c2ccccc2)nnc1C(F)(F)F | 49* | 0 | 1 | -17 | -5
Cc1ccc(C(=O)C(C)OC(=O)c2ccccc2[N+](=O)[O-])cc1 (stereo not drawn) | 31 | 6 | 0.3 | 19 | 65*
O=C(CCC1CCCN(C(=O)c2ccc3[nH]ccc3c2)C1)N1CCN(c2ccccn2)CC1 (stereo not drawn) | 9 | 1 | 1 | 18 | -4
Cc1noc(C)c1NC(=O)Nc1ccc2c(c1)C(=O)N([C@H](C)CO)C[C@H](C)[C@@H](CN(C)C(=O)Nc1ccc3c(c1)OCO3)O2 | -4 | . | . | . | .
CCOC(=O)c1c(NC(=O)C(=O)N/N=C/c2ccccc2O)sc2c1CCCCC2 | 5 | -1 | 1 | 13 | 0
CCc1ccccc1N(CC(=O)N1CCCCCC1)S(C)(=O)=O | 3 | -1 | . | . | .
O=C1c2ccc(Cl)cc2S(=O)(=O)c2cccc(C(=O)N3CCN(c4ccc(Cl)cn4)CC3)c21 | 59* | . | . | . | .
COc1cc(C2CC(=O)c3cnc(NC(=O)c4ccco4)nc3C2)cc(OC)c1OC (stereo not drawn) | -6 | 2 | . | . | .
CC(C)Oc1cccc(-c2cc(C(=O)N3CCN(S(C)(=O)=O)CC3)c3ccccc3n2)c1 | 14 | -2 | 0.5 | 12 | 52*
CCOC(=O)CNC(=O)CSc1nnc(SCC(=O)NCC(=O)OCC)s1 | 7 | 0 | 1 | 27 | 2
CCn1nc(C(=O)NCCc2ccc(S(N)(=O)=O)cc2)c2ccccc2c1=O | 47* | 1 | 1.1 | -2 | -7
COc1cccc(NC(=O)Nc2ccc3nc(C)c(C)nc3c2)c1 | 3 | -2 | . | . | .
CCOC(=O)N1CCN(C(=O)c2ccc3nc(N4CCC(C)CC4)sc3c2)CC1 | -4 | 14 | 1.1 | 20 | -6
